# Experimental data from ChEMBL document CHEMBL4513216, “Probing the Open Global Health Chemical Diversity Library for Multistage-Active Starting Points for Next-Generation Antimalarials” (ACS Infect Dis, 2020).
# Test: Toxicity liver stage against HepG2, at 10uM
# Format: cell-based
# Set-up: test concentration 10 uM, cell line HepG2-A16-CD81EGFP
# Settings: human, HepG2-A16-CD81EGFP cells; read-out: INHIBITION
# In short: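 Uninfected HepG2-A16-CD81EGFP cells, 3 × 10^3 per well, 1536-well, plated on prespotted compound at 10 μM final, parasite-free screening media added to match infected plates; puromycin 10 μM positive, DMSO 0.5% negative; run in parallel with 48 h PbLuc assay at 37 °C, 5% CO2; viability by CellTiter-Glo luminescence, normalized to controls.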
row,Structure (SMILES),cytotoxicity at 10 µM [%]
1,CCS(=O)(=O)c1ccc2oc([C@H]3CCN(Cc4ccccn4)C3)nc2c1,-0.125
2,O=C([C@@H]1Cc2[nH]cnc2CN1CC1CC1)N1CCCC1,2.5
3,CN(C)S(=O)(=O)N1CCN(C(=O)c2cc(-c3ccc(Br)s3)n[nH]2)CC1,-2.66
4,CN(C)C(=O)N1Cc2ccccc2C2(CCN(C3CCOCC3)CC2)C1,7.21
5,CC(C)CNC(=O)N1C[C@H]2CCN[C@H]2C1,7.12
6,C[C@@H]1CN(C(=O)c2ccccc2F)C[C@]12CCN(CCN(C)C)C2=O,3
7,CCn1ccc(-c2cc(C(=O)O)n3nc(C(F)(F)F)c(Br)c3n2)n1,-1.47
8,O=C(CCCc1ccccn1)Nc1cccc(N2CCCNC2=O)c1,1.94
9,CNS(=O)(=O)c1cccc(CNCc2ccsc2)c1,-2.54
10,Cc1ccc(C)c(S(=O)(=O)CCN2CCCC2Cn2cncn2)c1 (centres undefined),-8.5
11,Cc1nc(CN(C)Cc2cc3c(cc2OC(F)F)OCO3)oc1C,2.22
12,Cc1cccc(N(C)Cc2nc3c(cnn3C)c(=O)[nH]2)c1C,-9.23
13,CCN(Cc1nc2c(cnn2C)c(=O)[nH]1)c1cc(C)ccc1C,-11.3
14,CCc1cnc(CN2CCC(O)(c3cc(OC)cc(OC)c3)CC2)o1,-0.276
15,CN(Cc1ccc(Br)s1)Cn1nc(-c2ccccc2)oc1=O,4.86
16,CN(C(=O)CNc1ccc(C#N)cc1)C1CCN(c2ccccn2)CC1,18.7
17,CC(C)c1nc2n(n1)CC(NCCc1cccs1)CC2 (centres undefined),-5.71
18,CNS(=O)(=O)c1cccc(CNC(=O)c2cnn(C)c2C)c1,0.857
19,Cc1ccc(C(=O)NCC2CCN(C)c3ccccc32)c(=O)[nH]1 (centres undefined),12.6
20,CN(C)CC(=O)N1CCO[C@@H]2CC(COCc3ccncc3)C[C@H]21 (some centres undefined),-108
21,COc1cccc(N2CCN(Cc3nccc(OC)c3OC)CC2=O)c1,3.63
22,Cc1nc(C(=O)N[C@H]2COC[C@@H]2N2CCCCC2)cs1,15.5

row,Structure (SMILES),cytotoxicity at 10 µM [%]
1,CC(C)(C)SCCN1CC(=O)N2CC[C@@H](O)C[C@H]2C1=O,4.01
2,Cc1cccn2cc(C(=O)N3CCCN(CC4CC4)C(C(C)C)C3)nc12 (centres undefined),1.46
3,Cc1cc(CN(C)C(=O)C2CCC(=O)N(CC3CCCCC3)C2)n[nH]1 (centres undefined),1.85
4,CCNC(=O)[C@@H]1C[C@@H](N)CN1C(=O)Cc1cc(C)ccc1C,1.87
5,Cc1nc(C2CCCN(C(=O)c3cc4c(s3)CCCC4)C2)no1 (centres undefined),-7.03
6,Cc1nn(C)c(Cl)c1C1CCCN1Cc1cccc(C(N)=O)c1 (centres undefined),-6.22
7,Cc1cc(NC(=O)c2ccc(-n3ncc(C#N)c3N)cc2)n(C)n1,-0.0414
8,Cc1nc(CN(C)C2CCN(CCc3cnn(C)c3)C2)no1 (centres undefined),3.63
9,CC(Cn1cccn1)NC(=O)NCc1cccnc1OC(C)C (centres undefined),-9.44
10,CCc1nc(C2CCCN2C(=O)c2csc(COC)n2)no1 (centres undefined),1.04
11,CC(Cn1cccn1)NCC(=O)NCCc1cccs1 (centres undefined),-12.7
12,Cc1nc(C2CCCN(C(=O)COCCc3ccccc3)C2)no1 (centres undefined),-11.1
13,Cc1cnn(CC2CN(CC(=O)NCc3ccco3)CCO2)c1 (centres undefined),-1.43
14,CC(C)C(=O)N(C)Cc1nc(N2CCCC2)ncc1-c1ccncc1,6.54
15,CNC(=O)[C@H]1C[C@@H]2CN(C(=O)c3ccc(C)nc3)C[C@@H]2N1C(C)C,-116
16,Cc1cccc(CN2CCCCC23CCNC3)n1 (centres undefined),1.49
17,c1cnc(N2CC3(CCN(Cc4ccncc4)C3)C2)nc1,-82.8
18,CCN1C[C@@H]2[C@@H](OC)CCN(C(=O)Cc3ccsc3)[C@@H]2C1,0.11
19,CCc1nnc2n1CCN(C=C1NN=C(c3occc3C)O1)C2,-10
20,O=c1cc(CN2CC[C@@H]3CC[C@H](C2)N3)c2cccc3c2n1CCC3,9.64
21,O=C1C[C@@H]2CC[C@H](CN1)N2C(=O)CCc1ccccc1,-0.0739
22,O=C1C[C@@H]2CC[C@H](CN1)N2C(=O)Cc1ccsc1,1.6
